Results pooled from the literature.
Each line is one published result; the experiments were not run side by side.
SLC6A2: Sodium-dependent noradrenaline transporter (SLC6A2, Homo sapiens, UniProt P23975)
FPR1: fMet-Leu-Phe receptor (FPR1, Homo sapiens, UniProt P21462)
MC4R: Melanocortin receptor 4 (MC4R, Homo sapiens, UniProt P32245)
DNA dC->dU-editing enzyme APOBEC-3B: DNA dC->dU-editing enzyme APOBEC-3B (Homo sapiens, UniProt Q9UH17)

| SMILES | target | test | system | conditions | inhibition [%] |
| --- | --- | --- | --- | --- | --- |
| Clc1ccc(C(c2ccccc2)c2nnnn2CCCN2CCC(CCCc3ccccc3)CC2)cc1 (stereo not shown) | SLC6A2 | transporter uptake, inhibitor | HEK293 | 1 µM | 72.8 |
| Cc1oc2cc(OC(=O)c3ccco3)ccc2c(=O)c1-c1ccccc1 | FPR1 | calcium signal, antagonist | – | 50 µM | 100 |
| Cc1c(COc2c(F)cc(F)cc2F)c2c(n1C)C(=O)C(NCCCN(C)C)=CC2=O | Ribosyldihydronicotinamide dehydrogenase [quinone] (NQO2, Homo sapiens, UniProt P16083) | cell-free assay, inhibitor | – | 1 µM | 73 |
| CNC(=O)c1cc(Oc2ccc(NC(=O)Nc3ccc(Cl)c(C(F)(F)F)c3)cc2)ccn1 | Serine/threonine-protein kinase Chk2 (CHEK2, Homo sapiens, UniProt O96017, I157T) | enzyme activity, inhibitor | – | 10 µM | -1 |
| Fc1ccc(C(c2ccc(F)cc2)c2nnnn2CCCCN2CCC(Cc3ccccc3)CC2)cc1 | SLC6A2 | transporter uptake, inhibitor | HEK293 | 1 µM | 81 |
| O=C1N=C(N2CCCCN2)S/C1=C\c1ccc(F)cc1O | MC4R | ligand displacement, radioligand | – | 10 µM | < 10 |
| CCc1cc2c(=O)c(-c3nc4ccccc4n3C)c(C)oc2cc1OC(C)=O | FPR1 | calcium signal, antagonist | – | 50 µM | 100 |
| Clc1ccc(C(c2ccccc2)c2nnnn2CCCCN2CCC(Cc3ccc(Cl)c(Cl)c3)CC2)cc1 (stereo not shown) | SLC6A2 | transporter uptake, inhibitor | HEK293 | 1 µM | 58.9 |
| CC(=O)N[C@H]1CSSC[C@@H](C(=O)N[C@@H](Cc2c[nH]c3ccccc23)C(N)=O)NC(=O)[C@H](Cc2ccccc2)NC(=O)[C@H](CCCNC(=N)N)NC1=O | MC4R | ligand displacement, radioligand | – | 10 µM, 40 min | 0 |
| COC(=O)Nc1nc2ccc(C(=O)c3cccs3)cc2[nH]1 | DNA dC->dU-editing enzyme APOBEC-3B | enzyme activity, inhibitor, fluorescence | – | 100 µM | 25.9 |
| c1ccc(CCC2CCN(CCCCn3nnnc3C(c3ccccc3)c3ccccc3)CC2)cc1 | SLC6A2 | transporter uptake, inhibitor | HEK293 | 1 µM | 82.8 |
| CC(CCC(=O)NCC(=O)O)C1CCC2C3C(O)CC4CC(O)CCC4(C)C3CC(O)C12C (stereo not shown) | DNA dC->dU-editing enzyme APOBEC-3B | enzyme activity, inhibitor, fluorescence | – | 100 µM | 23.7 |
| CCN1CCN(Cc2ccc(NC(=O)c3ccc(C)c(Oc4ccnc5[nH]ccc45)c3)cc2C(F)(F)F)CC1 | Serine/threonine-protein kinase 10 (STK10, Homo sapiens, UniProt O94804) | target engagement in cells, inhibitor, chemoproteomics | Huh-7 | 10 µM | -64.9 |
| CC/C(=N\NC(=O)NCc1cccc(O)c1)c1ccc(O)c(C)c1O | Fibroblast growth factor receptor 4 (FGFR4, Homo sapiens, UniProt P22455, N535K) | enzyme activity, inhibitor | – | 0.1 µM | 3.1 |
| Cc1ccc(Nc2nccc(N(C)c3ccc4c(C)n(C)nc4c3)n2)cc1S(N)(=O)=O | Serine/threonine-protein kinase Chk2 (CHEK2, Homo sapiens, UniProt O96017) | enzyme activity, inhibitor | – | 10 µM | 44 |
| COc1ccccc1-c1c(C(F)(F)F)oc2cc(OC(=O)C3CC3)ccc2c1=O | FPR1 | calcium signal, antagonist | – | 50 µM | 100 |
| Nc1c(Cl)cccc1C(=O)Nc1ccccc1C(=O)O | srtA (Staphylococcus aureus, UniProt Q2FV99) | enzyme activity, inhibitor | – | 200 µM | 100 |
| O=C(Oc1ccc2c(=O)c(-c3ccccc3)c(C(F)(F)F)oc2c1)c1cccs1 | FPR1 | calcium signal, antagonist | – | 50 µM | 90 |
| Clc1ccc(C(c2ccc(Cl)cc2)c2nnnn2CCCCN2CCN(CCCc3ccccc3)CC2)cc1 | SLC6A2 | transporter uptake, inhibitor | HEK293 | 1 µM | 21.3 |
| CC(=O)c1nn(CC(=O)N2C[C@H](F)C[C@H]2C(=O)Nc2cccc(Br)n2)c2ccc(-c3cnc(C)nc3)cc12 | Plasma kallikrein (KLKB1, Homo sapiens, UniProt P03952) | enzyme activity, inhibitor | – | 10 µM | 20.8 |
| Clc1ccc(C(c2ccccc2)c2nnnn2CCCCN2CCC(CCCc3ccccc3)CC2)cc1 (stereo not shown) | SLC6A2 | transporter uptake, inhibitor | HEK293 | 1 µM | 84.1 |
| Nc1ncnc2c1ncn2C1OC(COP(=O)(O)OP(=O)(O)O)C(O)C1O (stereo not shown) | DNA dC->dU-editing enzyme APOBEC-3B | enzyme activity, inhibitor, fluorescence | – | 100 µM | 41.8 |
